Data on five compounds can be found in PubChem BioAssay AID638 (SRMLSC, 2007).

Among all 1,300 compounds or so, about 65 (5%) were called active. The entries come from a sample that favours actives as a whole. Entries with a potency or affinity are not part of this list. Values without a mark were called inactive.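 The calls were made as follows: active = growth inhibition reaching a set limit at one or more tested doses; inactive = the rest.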

This test can be described thus: wild-type E. coli BW25113 antibacterial activity – OD615, dose response (AID 638). The following applies: at 100 µM (top of the series). The method, boiled down:
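assay system = wild-type Escherichia coli strain BW25113 growth | medium = Kanamycin-supplemented LB broth | measured by = optical density (absorbance) at 615 nm | timing = bacterial exposure to compound 20 h at 37 °C | doses = compound concentration series | measure = IC50 from 4-parameter logistic, bounds fixed 0–100% | controls = chloramphenicol 30 µM control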
On to `CN(C)C1(c2nnnn2CCOC(=O)Nc2ccc(Cl)cc2)CCCCC1`, for which the growth inhibition was 4.48%.
Consider `Clc1ccc(COC(Cn2ccnc2)c2ccc(Cl)cc2Cl)c(Cl)c1` (stereo not given), for which the growth inhibition was 10.9% (active).
The result for `CCC(=Nc1ccc(OC)cc1OC)c1c(O)n(C2CCCCC2)c(=O)[nH]c1=O` reads -2.11%; that for `Cc1nn(-c2ccccc2)c(Cl)c1C1C(C#N)=C(N)Oc2c1c(=O)oc1ccccc21` (stereo not given), 3.35%.
For the compound `Clc1ccc(COC(Cn2ccnc2)c2ccc(Cl)cc2Cl)cc1` (stereo not given), the growth inhibition was 4.14%.
